Scp-1 inhibitor = blocks human Scp-1 phosphatase activity; Q9GZU7; inhibition, % at 20 µM; AID 493091; 340,000 compounds, 0.88% hits; Recombinant Scp1, phosphopeptide, malachite green phosphate absorbance;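 active means inhibition above about 50% at 20 µM, limit read from the data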
Target sequence (Q9GZU7 76-261 limits assumed): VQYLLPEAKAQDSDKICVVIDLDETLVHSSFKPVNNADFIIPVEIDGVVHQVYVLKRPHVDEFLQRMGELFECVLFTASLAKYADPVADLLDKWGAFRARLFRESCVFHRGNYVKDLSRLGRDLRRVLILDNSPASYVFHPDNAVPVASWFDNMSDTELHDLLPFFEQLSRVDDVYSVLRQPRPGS
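Material – SCP-1 phosphatase catalytic domain, residues 76-261 · Buffer or medium – Acidic Tris acetate buffer with magnesium and detergent · Also added – Phospho 17-mer peptide substrate · Compound – single 20 µM dose, 1% DMSO · Times – 45 min room-temperature reaction, 5 min colour, 30 min stabiliser · Technique – Phosphate-binding colour reagent, absorbance read at 630 nm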
STEP inh = inhibitors of human striatal-enriched phosphatase STEP; P54829; inhibition, % at 20 µM; AID 588621; 360,000 compounds, 0.25% hits; recombinant STEP, OMFP fluorogenic substrate, fluorescence;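 active means inhibition at 20 µM, scaled per plate between control wells, above about 37%, limit read from the data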
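Also added – OMFP at 25 µM · Test system – STEP tyrosine phosphatase · Technique – FITC-channel fluorescence of OMFP product · Schedule – 20 min at room temperature, dark · Evaluation – control-normalized % inhibition with plate pattern correction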
LMPTP inh = LMPTP (human) inhibition. AID 651560. recombinant LMPTP-A, OMFP fluorogenic substrate, fluorescence intensity. 360,000 compounds, 0.22% hits. inhibition, % at 20 µM;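 active means compounds that cut the enzyme signal by at least half of the control window in the single-dose screen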
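Test system: LMPTP-A phosphatase enzyme; input: 0.625 nM LMPTP-A final; reagent: OMFP substrate, 400 µM final; compound dosing: 20 µM single dose, 3% DMSO; incubation: 50 min dark incubation at room temperature; measured by: endpoint fluorescence intensity from OMFP dephosphorylation; measure: % inhibition relative to no-enzyme and uninhibited control wells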
PP5 primary = inhibitors of human protein phosphatase 5 (PP5); P53041; purified PP5c, OMFP substrate fluorescence; inhibition, % at 6.7 µM; 320,000 compounds, 0.18% hits; AID 1987;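 active means inhibition above the campaign's mean inhibition across all tested compounds plus 3 SD, cut at about 9.5% in these data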
Target sequence (P53041 whole entry, looked up): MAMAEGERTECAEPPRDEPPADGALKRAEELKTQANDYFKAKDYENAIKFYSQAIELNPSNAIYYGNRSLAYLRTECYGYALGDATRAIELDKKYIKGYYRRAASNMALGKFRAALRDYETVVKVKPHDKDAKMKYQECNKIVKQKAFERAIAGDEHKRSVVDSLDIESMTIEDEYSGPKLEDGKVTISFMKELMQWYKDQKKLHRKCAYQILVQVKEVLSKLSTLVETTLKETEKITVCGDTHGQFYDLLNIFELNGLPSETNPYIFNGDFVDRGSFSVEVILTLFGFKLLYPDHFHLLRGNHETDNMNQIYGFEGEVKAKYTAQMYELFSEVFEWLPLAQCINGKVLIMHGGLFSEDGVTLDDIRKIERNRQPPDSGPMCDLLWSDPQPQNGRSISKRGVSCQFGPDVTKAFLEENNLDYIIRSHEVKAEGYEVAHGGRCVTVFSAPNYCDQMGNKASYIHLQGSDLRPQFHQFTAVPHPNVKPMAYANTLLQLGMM
PP1 counter = counter-screen for PP5 inhibitors: inhibitors of human PP1-alpha; purified PP1alpha, OMFP fluorescence; inhibition, % at 6.7 µM; 320,000 compounds, 0.9% hits;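 active means inhibition above the mean inhibition of all tested compounds plus 3 SD, computed separately for each screening campaign, cut at about 15% in these data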
Scp-1 conf = confirmation of human Scp-1 phosphatase inhibitors. shares compounds with Scp-1 inhibitor. recombinant SCP-1 catalytic domain, phosphate release, malachite green absorbance. inhibition, % at 20 µM. 2,500 compounds, 61% hits. AID 540281
Scp-1 MG ctr = interferes with malachite green readout, flagging false Scp-1 hits; shares compounds with Scp-1 inhibitor; 2,500 tested, under 10 active; AID 540313; apparent inhibition (interference), % at 20 µM; Colorimetric interference counterscreen, malachite green absorbance 630 nm;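 further: compounds added after enzyme reaction finished so only phosphate colour detection is probed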
Scp1 DSF = binds human Scp-1, shifting its melting temperature. thermal shift relative to vanadate control, % at 40 µM. AID 540329. shares compounds with Scp-1 inhibitor. 1,500 compounds, 25% hits. Recombinant SCP1, Sypro Orange thermal shift Tm;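 active means substances whose mean melting-temperature shift, as a percentage of the reference inhibitor's shift, reaches about 5.3%, limit read from the data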
Of the large screens only hits and unclear results are named; the others gave an inactive call (follow-up assays come after a bar, where shown); ! = a repeat was not active. Compounds with a hit are over-represented: about 1.9% of the library has one in this group of screens.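 How the source made its calls, unless noted: active means inhibition of at least 30% at 20 µM; inactive means the rest.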

Cc1c(/C(O)=C2/C(=O)C(=O)N(CCN3CCOCC3)C2c2ccco2)cnn1-c1ccccc1 (stereo not drawn)	none (no result: PP5 primary, PP1 counter) | Scp-1 conf inactive | Scp-1 MG ctr inactive
O=C1NC(=O)C(c2ccccc2)(c2ccc(O)cc2)N1 (stereo not drawn)	none
N=c1c(C(=O)NCCc2ccccc2)cc2c(=O)n3ccccc3nc2n1Cc1ccco1	none
C[C@H](CO)N1C[C@H](C)[C@@H](CN(C)Cc2ccc(-c3ccccc3)cc2)Oc2c(NS(=O)(=O)c3ccccc3)cccc2C1=O	Scp-1 inhibitor 62.4 (no result: PP5 primary, PP1 counter) | Scp-1 conf inactive | Scp-1 MG ctr inactive
O=C(O)CC(NC(=O)OCc1ccccc1)c1ccccc1 (stereo not drawn)	Scp-1 inhibitor 73 | Scp-1 conf inactive | Scp-1 MG ctr inactive
O=C(O)COc1ccc(Br)cc1/C=N/O	Scp-1 inhibitor 60 | Scp-1 conf 52 | Scp-1 MG ctr inactive | Scp1 DSF inactive
CC(C)(C)c1ccc(C(=O)N2CCC2(C)C(=O)NCc2cccs2)cc1 (stereo not drawn)	none (no result: Scp-1 inhibitor, PP5 primary, PP1 counter)
O=C1N=c2ccccc2=C1c1sc(NS(=O)(=O)c2ccccc2)nc1O	none
CCCCCc1ccnc(CC(=O)c2ccc(OC)cc2)c1	Scp-1 inhibitor 94 (no result: PP5 primary, PP1 counter) | Scp-1 conf inactive | Scp-1 MG ctr inactive
O=C(CSc1ncn(-c2ccccc2)n1)Nc1nc2ccccc2s1	none
Cn1cc(CN2CCN(c3ncccn3)CC2)c(-c2cccc(Cl)c2)n1	none
CCOC(=O)c1cnn(CCOC(=O)c2cccs2)c1NC(=O)c1cccs1	none (no result: PP5 primary, PP1 counter)
O=C(Nc1ccc2nc3n(c(=O)c2c1)CCCC3)c1cc([N+](=O)[O-])ccc1F	none
O=C(COC(=O)/C=C/c1ccco1)Nc1ccc(F)cc1Cl	Scp-1 inhibitor 50.3 | Scp-1 conf 36.3 | Scp-1 MG ctr inactive | Scp1 DSF inactive
O=C(NCCc1ccccn1)C1CC(=O)N(Cc2ccccc2Cl)C1 (stereo not drawn)	none | Scp-1 conf inactive | Scp-1 MG ctr inactive
O=C(Nc1ccccc1C(=O)N1CCCCCC1)c1ccccc1	Scp-1 inhibitor 58 | Scp-1 conf inactive | Scp-1 MG ctr inactive
CCCCOC(=O)c1cc(-c2ccc(/C=N/n3cnnc3)o2)ccc1Cl	Scp-1 inhibitor 91 | Scp-1 conf inactive | Scp-1 MG ctr inactive
Cc1cs/c(=N/C(=S)Nc2ccccc2)n1C	none
Cc1cc2c(SCC(=O)Nc3cccc(O)c3)ncnc2s1	Scp-1 inhibitor 70 (no result: PP5 primary, PP1 counter) | Scp-1 conf 59 | Scp-1 MG ctr inactive | Scp1 DSF 13
CCC(=O)N1CC2(CC(c3cccc(NC(=O)CC(c4ccccc4)c4ccccc4)c3)=NO2)C[C@H]1C(N)=O (stereo partly drawn)	none
O=C1NC(=O)C(c2ccccc2)(c2ccccc2)N1	Scp-1 inhibitor 85! | Scp-1 conf inactive | Scp-1 MG ctr inactive
O=C1N=c2ccccc2=C1c1sc(NS(=O)(=O)Cc2ccccc2)nc1O	Scp-1 inhibitor 92.8 | Scp-1 conf 83.7 | Scp-1 MG ctr inactive | Scp1 DSF 31.1
NC(=N\N=Cc1ccco1)/C(N)=N/N=Cc1ccco1	Scp-1 inhibitor 62 (no result: PP5 primary, PP1 counter) | Scp-1 conf 39 | Scp-1 MG ctr inactive | Scp1 DSF inactive
O=C(CSc1nc2ccccc2[nH]1)NC1CCCC1	Scp-1 inhibitor 62 | Scp-1 conf 45 | Scp-1 MG ctr inactive | Scp1 DSF inactive
O=C(Nc1ccc2c(c1)OCCO2)c1ccc(Cl)cc1	none
CCCc1nc2sc3c(SCC(=O)NCc4ccco4)ncnc3c2c2c1CCC2	Scp-1 inhibitor 82 | Scp-1 conf 59 | Scp-1 MG ctr inactive | Scp1 DSF inactive
O=C(CNC(=O)c1ccccc1Br)N/N=C\c1cc([N+](=O)[O-])cc(Br)c1O	none
COc1ccc(/C(C)=N/NC(=O)CNC(=O)/C=C\c2ccco2)cc1	Scp-1 inhibitor 81.5 | Scp-1 conf 64.5 | Scp-1 MG ctr inactive | Scp1 DSF inactive
Cn1ncc(C#N)c1/N=C/N(Cc1ccccc1)Cc1ccccc1	Scp-1 inhibitor 73 | Scp-1 conf inactive | Scp-1 MG ctr inactive
Cc1cc(C)nc(Nc2n[nH]c(COc3cccc4ccccc34)n2)n1	none (no result: PP5 primary, PP1 counter)
COc1ccc(NC(=O)N(C)C[C@H]2Oc3ccc(NC(=O)c4ccncc4)cc3C(=O)N([C@H](C)CO)C[C@@H]2C)cc1	Scp-1 inhibitor 84 (no result: PP5 primary, PP1 counter) | Scp-1 conf inactive | Scp-1 MG ctr inactive
O=C(O)Cc1sc(N/N=C\c2ccccc2)nc1-c1ccccc1	Scp-1 inhibitor 54 | Scp-1 conf 75 | Scp-1 MG ctr inactive | Scp1 DSF 18
O=c1cc(-c2ccccc2)[nH]n1-c1ccccc1	none (no result: PP5 primary, PP1 counter)
O=C(O)/C(=C\c1cccc([N+](=O)[O-])c1)c1ccc(S(=O)(=O)N2CCCCC2)s1	Scp-1 inhibitor 52.0 | Scp-1 conf 73.0 | Scp-1 MG ctr inactive | Scp1 DSF 19.6
C[n+]1cccc(/C=N/NC(=O)CC23CC4CC(CC(C4)C2)C3)c1	Scp-1 inhibitor 83 | Scp-1 conf inactive | Scp-1 MG ctr inactive
CCCN(C(=O)c1cccc(-n2cccc2)c1)c1c(N)n(Cc2ccccc2)c(=O)[nH]c1=O	Scp-1 inhibitor 74 | Scp-1 conf 66 | Scp-1 MG ctr inactive | Scp1 DSF inactive
Cc1c(/C=N/NC(=O)c2cccnc2)cc(C#N)n1C	none
Cc1ccc(-c2csc(NCCn3c(C(F)(F)F)nc4ccccc43)n2)cc1	Scp-1 inhibitor 59 | Scp-1 conf inactive | Scp-1 MG ctr inactive
Cc1ccc(C(=O)N2CCN(S(=O)(=O)c3cc(Br)ccc3Br)CC2)o1	Scp-1 inhibitor 68 | Scp-1 conf inactive | Scp-1 MG ctr inactive
CC[N+]1=CN(c2ccccc2)C(C)=CC1(C)C	Scp-1 inhibitor 78 | Scp-1 conf 86 | Scp-1 MG ctr inactive | Scp1 DSF inactive
CCOC(=O)Cc1csc(NC(=O)Cc2ccc(Br)cc2)n1	Scp-1 inhibitor 54 | Scp-1 conf inactive | Scp-1 MG ctr inactive

Source: PubChem
